Results published in ChEMBL document CHEMBL1144326, “Exploring the active site of phenylethanolamine N-methyltransferase with 3-hydroxyethyl- and 3-hydroxypropyl-7-substituted-1,2,3,4-tetrahydroisoquinolines” (Bioorg Med Chem Lett, 2005).

Each compound was assayed against T1, Alpha-2A adrenergic receptor (Homo sapiens, UniProt P08913) (assay: Binding affinity against human alpha 2A adrenergic receptor in CHO cells using [3H]RX-821002 as radioligand).
T1 sequence (P08913 whole entry): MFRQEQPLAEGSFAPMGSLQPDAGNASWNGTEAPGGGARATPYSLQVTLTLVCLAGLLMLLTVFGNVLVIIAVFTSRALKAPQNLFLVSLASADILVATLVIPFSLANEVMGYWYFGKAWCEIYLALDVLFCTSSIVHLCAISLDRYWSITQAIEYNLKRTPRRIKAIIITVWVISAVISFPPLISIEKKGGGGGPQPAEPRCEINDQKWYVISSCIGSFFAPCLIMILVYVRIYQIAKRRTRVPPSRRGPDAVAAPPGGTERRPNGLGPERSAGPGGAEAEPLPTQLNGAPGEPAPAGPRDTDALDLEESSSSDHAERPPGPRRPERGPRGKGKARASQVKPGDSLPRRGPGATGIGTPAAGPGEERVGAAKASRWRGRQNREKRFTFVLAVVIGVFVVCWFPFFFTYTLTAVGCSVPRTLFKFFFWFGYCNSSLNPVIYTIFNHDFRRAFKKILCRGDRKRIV
Format: cell-based
In short: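 Membranes from CHO cells stably transfected with human α2A-adrenoceptor; [³H]RX821002 at 0.2 nM as radioligand; nonspecific binding defined with (−)-norepinephrine; displacement of radioligand measured.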
For O=[N+]([O-])c1ccc2c(c1)CNC(C(F)(F)F)C2 (centres undefined), the pKi was 3.4.
For FC(F)(F)C1Cc2ccc(Br)cc2CN1 (centres undefined), the pKi was 4.35.
With O=[N+]([O-])c1ccc2c(c1)CNC(C(F)F)C2 (centres undefined) the pKi was 3.6.
With NS(=O)(=O)c1ccc2c(c1)CNCC2 the pKi was 3.4.
In the case of O=[N+]([O-])c1ccc2c(c1)CNCC2, the pKi is reported as 3.2.
In the case of Clc1ccc2c(c1Cl)CNCC2, the pKi is reported as 6.52.
O=[N+]([O-])c1ccc2c(c1)CNC(CO)C2 (centres undefined) was tested, and the pKi was 3.9.
CC1Cc2ccc([N+](=O)[O-])cc2CN1 (centres undefined) showed a pKi of 4.84.
Work on O=[N+]([O-])c1ccc2c(c1)CNC(CF)C2 (centres undefined) yielded a pKi of 3.2.

Each compound was assayed against T2, Adrenergic receptor alpha-2 (Rattus norvegicus, UniProt P22086+P19328+P22909) (assay: Binding affinity against alpha 2 adrenergic receptor in rat cortex using [3H]clonidine as radioligand).
T2 sequence (P22086 whole entry): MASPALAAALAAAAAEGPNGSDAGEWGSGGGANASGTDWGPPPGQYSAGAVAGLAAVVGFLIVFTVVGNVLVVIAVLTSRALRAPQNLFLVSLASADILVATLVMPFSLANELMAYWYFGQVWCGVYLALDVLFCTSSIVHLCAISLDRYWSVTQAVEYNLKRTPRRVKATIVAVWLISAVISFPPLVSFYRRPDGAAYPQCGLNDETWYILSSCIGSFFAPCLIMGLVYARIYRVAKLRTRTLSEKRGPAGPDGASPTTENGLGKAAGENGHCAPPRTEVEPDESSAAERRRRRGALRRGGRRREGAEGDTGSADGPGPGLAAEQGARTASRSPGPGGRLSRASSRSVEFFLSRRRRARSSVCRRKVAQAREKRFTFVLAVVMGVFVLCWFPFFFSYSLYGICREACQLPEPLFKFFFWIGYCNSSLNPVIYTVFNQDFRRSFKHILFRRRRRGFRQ
T2 sequence (P19328 whole entry): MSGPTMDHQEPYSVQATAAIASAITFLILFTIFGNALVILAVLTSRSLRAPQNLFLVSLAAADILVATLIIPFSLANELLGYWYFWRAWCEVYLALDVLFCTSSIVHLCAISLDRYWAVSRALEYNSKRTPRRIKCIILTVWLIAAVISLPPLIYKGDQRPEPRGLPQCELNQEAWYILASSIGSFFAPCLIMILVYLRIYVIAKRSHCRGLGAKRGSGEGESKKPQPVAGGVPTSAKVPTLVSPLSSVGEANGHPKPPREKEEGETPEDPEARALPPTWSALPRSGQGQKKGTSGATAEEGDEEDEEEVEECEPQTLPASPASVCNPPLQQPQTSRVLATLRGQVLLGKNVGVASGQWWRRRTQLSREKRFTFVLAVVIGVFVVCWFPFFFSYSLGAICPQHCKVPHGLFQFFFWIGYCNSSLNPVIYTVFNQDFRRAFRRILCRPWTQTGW
T2 sequence (P22909 whole entry): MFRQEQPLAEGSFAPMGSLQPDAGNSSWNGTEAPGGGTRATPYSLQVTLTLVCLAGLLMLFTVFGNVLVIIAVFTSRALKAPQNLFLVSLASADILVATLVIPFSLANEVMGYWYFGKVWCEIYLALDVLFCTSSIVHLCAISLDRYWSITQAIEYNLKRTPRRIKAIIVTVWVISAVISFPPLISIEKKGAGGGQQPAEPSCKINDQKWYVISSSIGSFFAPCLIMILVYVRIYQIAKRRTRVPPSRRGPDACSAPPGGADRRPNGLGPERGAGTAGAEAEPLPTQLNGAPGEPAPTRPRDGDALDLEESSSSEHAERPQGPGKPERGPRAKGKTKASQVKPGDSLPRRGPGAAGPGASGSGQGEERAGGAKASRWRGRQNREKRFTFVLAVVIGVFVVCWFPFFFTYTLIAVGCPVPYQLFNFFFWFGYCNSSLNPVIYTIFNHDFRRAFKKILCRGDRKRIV
Format: tissue-based
For O=[N+]([O-])c1ccc2c(c1)CNC(CCCO)C2 (centres undefined), the Ki was 59 µM.
O=[N+]([O-])c1ccc2c(c1)CNC(CCO)C2 (centres undefined) gave a Ki of 46 µM.
In the case of OCCCC1Cc2ccc(Br)cc2CN1 (centres undefined), the Ki is reported as 4.8 µM.
Compound OCCC1Cc2ccc(Br)cc2CN1 (centres undefined) has a Ki of 1.3 µM.
OCC1Cc2ccc(Br)cc2CN1 (centres undefined) gave a Ki of 1 µM.
